According to ChEMBL document CHEMBL2093137, “WHO-TDR NTD Screening”:
Converted amounts (≈) assume the structure as drawn.

Key:
[1] = tested on: Brugia malayi; experiment: (§1) WHO-TDR: Lymphatic Filariasis; format: functional; set-up: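 tested at 10 µM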
Summary of the method: (§2)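 Whole-organism screen of a 10,000-compound diverse library from Life Chemicals, filtered for drug-likeness and reactive groups, against Brugia malayi microfilariae. The assay followed previously published standard procedures, with reference drugs as positive controls. Activity is reported as percent inhibition and as IC50.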

[2] = WHO-TDR: Cytotoxicity; format: toxicity, cell-based; details: human, MRC5 cells
[3] = tested on: Trypanosoma brucei brucei; experiment: WHO-TDR: Human African Trypanosomiasis (HAT); format: functional, organism-based; details: Squib-427
Summary of the method: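 Antiparasitic potency is reported as IC50. The screen covered 10,000 compounds from a diverse Life Chemicals library, filtered for drug-likeness and reactive groups, tested on whole bloodstream-form Trypanosoma brucei of the Squib 427 strain.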

[4] = tested on: Brugia malayi; experiment: as §1; format: functional, organism-based; summary of the method: as §2
[5] = tested on: Trypanosoma cruzi; experiment: WHO-TDR: Chagas disease; format: functional, organism-based, Homo sapiens; details: MRC5
Summary of the method: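 Whole-organism screen of a 10,000-compound diverse library from Life Chemicals, filtered for drug-likeness and reactive groups, against intracellular amastigotes of Trypanosoma cruzi Tulahuen CL2 beta-galactosidase strain grown in MRC-5SV2 human lung fibroblast host cells. The assay followed previously published standard procedures, with a reference drug as positive control. Antiparasitic potency is reported as IC50.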

[6] = tested on: Onchocerca lienalis; experiment: (§3) WHO-TDR: Onchocerciasis; format: functional; set-up: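 at 12.5 µM on microfilariae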
Summary of the method: (§4)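 Whole-organism screen of a 10,000-compound diverse library from Life Chemicals, filtered for drug-likeness and reactive groups, against microfilariae of Onchocerca ochengi or Onchocerca lienalis, used as animal-pathogen stand-ins for the human parasite. The assay followed previously published standard procedures, with reference drugs as positive controls. Activity is reported as percent inhibition and as IC50.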

[7] = tested on: Schistosoma mansoni; experiment: WHO-TDR: Schistosomiasis; format: functional; set-up: concentration or dose not given beside the values
Summary of the method: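 Whole-organism screen of a 10,000-compound diverse library from Life Chemicals, filtered for drug-likeness and reactive groups, against larval and/or adult worms of Schistosoma mansoni Puerto Rican strain. The assay followed previously published standard procedures, with a reference drug as positive control. Activity is reported as percent inhibition and as IC50.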

[8] = tested on: Plasmodium falciparum K1; experiment: WHO-TDR: Malaria; format: functional, organism-based, Homo sapiens; details: Erythrocyte
Summary of the method: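 Antiplasmodial potency, expressed as IC50, was measured in a whole-organism assay on intra-erythrocytic Plasmodium falciparum K1 in human red blood cells. The screened library held 10,000 diverse compounds from Life Chemicals.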

[9] = tested on: Leishmania infantum; experiment: WHO-TDR: Leishmaniasis; format: functional, organism-based, Mus musculus; details: Macrophage
Summary of the method: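 Antiparasitic potency, reported as IC50, was measured against intracellular Leishmania infantum amastigotes. The parasite strain was MHOM/MA(BE)/67, and murine peritoneal macrophages served as host cells for the screen of a 10,000-compound diverse library from Life Chemicals.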

[10] = tested on: Brugia malayi; experiment: as §1; format: functional; set-up: concentration or dose not given beside the values; summary of the method: as §2; remark: listed apart in the source
[11] = tested on: Onchocerca ochengi; experiment: as §3; format: functional; set-up: concentration or dose not given beside the values; summary of the method: as §4;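 note: at 12.5 µM on microfilariae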

Row | Structure (SMILES) | % Inhibition [1] [%] | IC50 [2] [µg/mL] | IC50 [3] [µg/mL] | IC50 [4] [µM] | IC50 [5] [µg/mL] | % Inhibition [6] [%] | % Inhibition [7] [%] | IC50 [8] [µg/mL] | IC50 [9] [µg/mL] | % Inhibition [10] [%] | % Inhibition [11] [%]
1 | COc1ccc(C(=O)Nc2nnc(SCC(=O)Nc3cc(C(F)(F)F)ccc3Cl)s2)cc1OC | 0 | > 16 | > 16 | 5.95 | > 16 | 26.67 | 0 | > 16 | > 16 | 100 | 
2 | O=C(Nc1nc2c(s1)CSc1ccccc1-2)C1CCCN1S(=O)(=O)c1cccs1 (stereo unspecified) | 0 | 1.88 (≈ 4.06 µM) | 0.45 (≈ 0.971 µM) | 5.19 | 0.5 (≈ 1.08 µM) | 93 | 100 | 3.71 (≈ 8 µM) | 4.5 (≈ 9.71 µM) | 100 | 
3 | CCN1CCc2c(sc(NC(=O)c3ccc(S(=O)(=O)N4CC5(C)CC4CC(C)(C)C5)cc3)c2C(N)=O)C1 (stereo unspecified) | 0 | 3.41 (≈ 6.26 µM) | 3.82 (≈ 7.01 µM) | 3.54 | 3.2 (≈ 5.88 µM) | 6.7 | 0 | 5.59 (≈ 10.3 µM) | 5.29 (≈ 9.71 µM) | 100 | 
4 | Cc1nn(-c2ccccc2)c2[nH]cc(C(=O)Nc3ccc(F)c(Cl)c3)c(=O)c12 | 33.33 | 1 (≈ 2.53 µM) | 4.14 (≈ 10.4 µM) | 5.95 | 1.96 (≈ 4.93 µM) | -1 | 62.5 | > 11.9 | 2.34 (≈ 5.9 µM) | 100 | 
5 | COC(=O)c1ccc(CSc2ccc(NC(=O)C(C)C)nn2)o1 | 0 | > 10.1 | > 10.1 | 6.15 | > 10.1 |  | 0 | > 10.1 | > 10.1 | 100 | 0
6 | COc1cccc(C(=O)Nc2nnc(SCc3ccc(Br)cc3)s2)c1 | 33.33 | > 13.1 | > 13.1 | 1.77 | > 13.1 | 0 | 0 | > 13.1 | > 13.1 | 100 | 
7 | O=C(Nc1nc(-c2ccccn2)cs1)c1ccc2ncsc2c1 | 40 | 3.63 (≈ 10.7 µM) | 2.36 (≈ 6.99 µM) | 2.02 | 0.345 (≈ 1.02 µM) | 66.7 | 0 | 1.52 (≈ 4.49 µM) | 3.21 (≈ 9.49 µM) | 100 | 
8 | CCOC(=O)c1c(NC(=O)CSc2nc3c([nH]c4ccccc43)c(=O)n2-c2ccccc2)sc2c1CCC2 | 25 | > 16.3 | > 17.4 | 4.37 | > 16.3 | 0 | 0 | > 16.3 | 5.29 (≈ 9.71 µM) | 100 | 
9 | COC(=O)c1ccc(COc2cccc3c2CCN(Cc2ccc(Cl)cc2)C3=O)o1 | 12.5 | > 12.8 | 0.772 (≈ 1.81 µM) | 4.61 | 3.19 (≈ 7.49 µM) | 20 | 0 | 4.84 (≈ 11.4 µM) | > 12.8 | 100 | 
10 | CCCCc1ccc(NC(=O)CSc2nccn2-c2ccccc2)cc1 | 25 | > 11 | > 11.7 | 4.31 | 3.22 (≈ 8.81 µM) | 0 | 0 | > 11 | > 11 | 100 | 
11 | O=C(O)CCC(=O)Nc1ccc(Br)cc1 | 0 | > 8.16 | > 8.16 | 6.6 | > 8.16 | 0 | 0 | > 8.16 | > 8.16 | 100 | 
12 | COc1ccc(Cl)cc1NC(=O)CSc1nccn1-c1cccc(C)c1C | 25 | > 12.1 | > 12.9 | 3.94 | 2.76 (≈ 6.86 µM) | 46.67 | 0 | > 12.1 | > 12.1 | 100 | 
13 | O=C(COc1ccc(Cl)cc1Cl)Nc1nnc(C23CC4CC(CC(C4)C2)C3)s1 | 0 | > 13.2 | > 13.2 | 1.49 | > 13.2 | 0 | 0 | > 13.2 | 4.26 (≈ 9.71 µM) | 100 | 
14 | O=C(Cc1cc(-c2ccc(Cl)cc2)on1)Nc1cccnc1 | 0 | 1.19 (≈ 3.8 µM) | > 9.41 | 1.77 | 2.25 (≈ 7.18 µM) |  | 0 | > 9.41 | > 9.41 | 100 | 75
15 | O=C(Nc1nc2c(Cl)ccc(Cl)c2s1)C1=COCCO1 | 25 | > 9.93 | > 10.6 | 3.97 | > 9.93 |  | 0 | > 9.93 | > 9.93 | 100 | 
16 | O=C(Nc1nc2c(F)cc(F)cc2s1)c1nc2ccccc2s1 | 50 | > 10.4 | > 11.1 | 3.27 | > 10.4 |  | 0 | > 10.4 | > 10.4 | 100 | 
17 | CCn1ccc(C(=O)Nc2nc(-c3cc(Cl)ccc3Cl)cs2)n1 | 0 | > 11 | 3.52 (≈ 9.6 µM) | 5.18 | > 11 |  | 50 | > 11 | > 11 | 100 | 50
18 | O=C(Nc1nnc(-c2ccc3c(c2)CCCC3)o1)c1cc(Cl)sc1Cl | 50 | > 11.8 | 3.79 (≈ 9.63 µM) | 4.49 | 3.88 (≈ 9.83 µM) |  | 0 | > 11.8 | 6.13 (≈ 15.5 µM) | 100 | 
19 | CC(C)c1ccc2nc(Nc3nc4ccc(S(C)(=O)=O)cc4s3)sc2c1 | 25 | > 12.1 | > 12.1 | 4.95 | > 12.1 |  | 0 | > 12.1 | 3.92 (≈ 9.71 µM) | 100 | 
